Measurements published in the EternaBench riboswitch data.

Test system: MS2 coat protein
Experiment: apparent Kd, MS2 coat protein; higher = weaker binding; RNA-MaP array; FMN 200 µM where present
How it was run: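 Stalled E. coli RNA polymerase transcribed each design on Illumina sequencing-chip clusters. The clusters were titrated with SNAP-549-labelled MS2 coat protein, starting at 0.7 or 1.5 nM and doubling up to 3 µM, first without ligand and then with constant ligand, in 100 mM Tris-HCl pH 7.5, 80 mM KCl, 4 mM MgCl2, BSA, DTT, yeast tRNA and Tween-20. Green signal was normalised to red-channel RNA signal and to the control-cluster median Fmax. The apparent Kd is the median of filtered binding-curve fits made for each cluster.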

[1] = designed as: OFF switch for flavin mononucleotide, no ligand
[2] = ligand present: flavin mononucleotide, designed as: OFF switch for flavin mononucleotide
[3] = designed as: ON switch for flavin mononucleotide, no ligand
[4] = ligand present: flavin mononucleotide, designed as: ON switch for flavin mononucleotide

Row | Sequence | apparent Kd [1] | apparent Kd [2] | apparent Kd [3] | apparent Kd [4]
1 | CAGCCCUGAGGAUAUCCCUACUUGUACAUGAGGAUCACCCAUGUUCUCCUCUGGGCUUUGGGAGAAGGCAGGUCUC | 15 nM | 17.7 nM | – | –
2 | GCAUGACAAAGUCAUGCAAUACGAACAUGAGGAUCACCCAUGUAGGAUAUGCUACUCAAAGAGUAGCAGAAGGACAUGUGUCUU | 33.2 nM | 182 nM | – | –
3 | UUGGGACAUGAGGAUCACCCAUGUAAGGAUAUUGGCGCGCCGGCUCUGUCUGUUCCGCCGAGAAGGUACACGUU | 104 nM | 173 nM | – | –
4 | UGUGUGAGACAGGAUAUGCCGGUUGAAUUGCUGGUAGAAGGGUCUACAUGAGGAUCACCCAUGUGGCCGGUUGG | 18.7 nM | 25.5 nM | – | –
5 | UUAUUUAUACAAGGAUAUCUAUUGUUAAUACGACUUACAUGAGGAUCACCCAUGUUUUUAUGUUUAGAGAAGGUGUAUUUUCAG | – | – | 41.4 nM | 31.8 nM
6 | AAAAUAAGAACAGGAUAUGUGGGUUCGAAAAGCAAAGCUUUCCACAUGAGGAUCACCCAUGUGCCACAGAAGGGUUCGGGUGAU | – | – | 69.1 nM | 27.4 nM
7 | GGUCGUCACAUUAACAUGAGGAUCACCCAUGUAUAAAGACAUGAGGAUAUGCAUCCUAAUUGGAUGCAGAAGGCAUGGACGACC | – | – | 9.7 nM | 6.13 nM
8 | UAUAUAUAGUAAGGAUAUAUAUUUUUUUUAUAAAUAGAAGGUACAGACAUGAGGAUCACCCAUGUUAUAAUAUGGACAUGUGGA | 101 nM | 101 nM | – | –
9 | UUACAUACAAAUGUACAUGAGGAUCACCCAUGUUUGUUGGGAAGAAGGGUAACAGUACUACACAUACAGGAUAUUUCACAAAUA | – | – | 54 nM | 34 nM
10 | CCUGUCGUAUGAGGAUAUGGUCAGCUUUGCUGACCAGAAGGCAUGUCAAUAGACAUGAGGAUCACCCAUGUAGUAAAGACAGGA | – | – | 381 nM | 40.1 nM
11 | CUGUACAUAGGAUAUAGUUGUUUUUACAUGAGGAUCACCCAUGUUACUCCUCUCUCUCUUCUAGAAGGAUGUUUCU | 65.8 nM | 50.1 nM | – | –
12 | AGACUGCGUAGAAUUAGCAGCUGACAGGAUAUGACAUGAGGAUCACCCAUGUGAAAUAAGAAGGGUCAGAAGGGUCACGACACA | 11.7 nM | 9.98 nM | – | –
13 | GGUGCAUAUGAGAAGGCGAUCAUGAAACAUGAUCGAGGAUAUCAUGUAAACAUGAGGAUCACCCAUGUAUGGGAAAAGUGCACC | – | – | 64.8 nM | 8.54 nM
14 | UUGUUACAUGAGGAUCACCCAUGUGAGGAUAUGGUUCGGUACUGUCCUGUCGCGUACUCCAGAAGGCACAUGUU | 63.6 nM | 182 nM | – | –
15 | CUUCGACAUGAGGAUCACCCAUGUCAGGAUAUUGUUUAUCUGGUUUUUUACAGAUAUACAAGAAGGGAUGUGUU | 27.5 nM | 24.6 nM | – | –
16 | CCAGACGUUGUAGGAUAUCUGAAAGGAAGUGUAAGAGAAGGAUAGUGUCUGUAAAACAUGAGGAUCACCCAUGUGGGCGCAUCC | 19.6 nM | 61.9 nM | – | –
17 | UAAGUACAGAAGUACUCCGGGUCCAGAAGGGACAUGAGGAUCACCCAUGUACCGUUGAUUGCUUGUCAGGAUAUGGACCCGGCC | 6.83 nM | 25.7 nM | – | –
18 | AUCAUGUUAGGAUAUACAAGAAAAGAAAAGAAAGAAAAGAAGUAGAAGGAACAUGAGGAUCACCCAUGUAAGAA | 27.3 nM | 45.4 nM | – | –
19 | UGUCGGAGCAGAGGAUAUUACAUGAGGAUCACCCAUGUCUGAACCAAUAGCUGGAAACAGCAAUGUAAGAAGGCUGCUCCGACA | 154 nM | 432 nM | – | –
20 | CCAUGACCGGAGAAGGCAGUUUGUGGGCCUGUUCCUGUCGGAUACAUGAGGAUCACCCAUGUACCUGAGGAUAUCUGGUCGCAG | 5.06 nM | 6.13 nM | – | –
21 | ACAUGAGACUAAGGAUAUGAUGUACCUAUAUGUGACAUGAGGAUCACCCAUGUGGUAAGUAUGACUCAGAAGGUAGAGAUAUGU | – | – | 222 nM | 77.3 nM
22 | UUUAUACAUGAGGAUCACCCAUGUCAAUGUAGUCGAGGAUAUGGGCAGCCGUGAGGCGUACUAGAAGGCGAAGAGG | – | – | 203 nM | 64.9 nM
23 | GCGUACAUAUCAGGAUAUCAUAUUAUUGUUUUACUCAGUGUAUACAUGAGGAUCACCCAUGUUCUUGAGAAGGGAUAUGUACGC | 8.22 nM | 9.91 nM | – | –
24 | AGCUGGUGACAGCAUCCAUCAAAACAUGAGGAUCACCCAUGUAGAAGGCUGUACGGUUACCGUACAGAGGAUAUACAAUGAUGA | 16.3 nM | 27.3 nM | – | –
25 | AGCAAGUAUACAUGAGGAUCACCCAUGUUUUUUAGGGUUAUCAGAAGGUACAUUUUGAGAUAGAGUAAGGAUAUGAAAUAUGCG | – | – | 214 nM | 130 nM
26 | CAUUAAUUCAUUAUAUUAAUUUUACAGGAUAUGUAACAUGAGGAUCACCCAUGUAUUCAAGGUUAACAGAAGGGUAUAUCUAGU | 18.2 nM | 14 nM | – | –
27 | UACAUGUGAGGAUAUGUACGAGACCCUGACGGGCCUCGCAGGCAGAAGGCACAUGAGGAUCACCCAUGUGACCG | 27.2 nM | 99.1 nM | – | –
28 | AUUAGCUGAGGAUAUGCAGCUUUGUUCGUCGAGUGAAAAGAACAUGAGGAUCACCCAUGUAGAAGGCAGUUGAC | 17.4 nM | 18.1 nM | – | –

Row | Sequence | apparent Kd [1] | apparent Kd [2] | apparent Kd [3] | apparent Kd [4]
29 | ACAUGCAUAGCGAUAUGAUCGAGAGAUCAUGUCGCUAAAUUUAGAAGGACAUGAGGAUCACCCAUGUAGGAUAUGGGAGCAUGA | – | – | 44.7 nM | 11.1 nM
30 | UGGUACUACGGAGGAUAUCAUGUAGAUACAUGAGGAUCACCCAUGUCGAUGGAGACAUCGGAGAUUGAGAAGGCCGUAGUACCU | – | – | 610 nM | 29.4 nM
31 | UAACCUCGCGUCAGGAUAUGUGAGGACUGUGACGCACAGAAGGGACAUGAGGAUCACCCAUGUGAAAGAAAUAA | 26.8 nM | 82.5 nM | – | –
32 | GCGAUUAAGUAGAAGGUACGAUAUAUAUCAUUGUAAGGAUAUACUUACAUGAGGAUCACCCAUGUUAAAGGUUAUAAUAAUCGC | – | – | 94.6 nM | 28 nM
33 | AGAUUUGUACAUGAGGAUCACCCAUGUUAAUAGGUGUUUGUCAGAAGGCAUUAAGAGAGAAUUAAUGAGGAUAUGAAGUUACAU | – | – | 42.3 nM | 21.7 nM
34 | AAUAUGAGCUGGAAUAAACCUAAAACAUGAGGAUCACCCAUGUAGGAUAUCAGCACGAUAAGUGCUGAGAAGGACAACCAGCUC | 14.4 nM | 13.9 nM | – | –
35 | AUACUCAUGUAAGGAUAUGCAGUCGAAACGGCUGCAGAAGGUACUAUAAUACAUGAGGAUCACCCAUGUCAAAAUAAAAUAGUU | – | – | 30.3 nM | 22.7 nM
36 | UUCUUGGCAGGAUAUGCUCUUUUAGACAUGAGGAUCACCCAUGUGUUUAUUCUUUUUUUUGCAGAAGGGCCUUAAU | 93.9 nM | 88.8 nM | – | –
37 | GGUCCAUCAUGAGGAUAUGGCACCUUAUUGGUGCCAGAAGGCAUGUCUUUAGACAUGAGGAUCACCCAUGUAAAUAAUUGGACC | – | – | 1030 nM | 92.5 nM
38 | UUUUAGGGAGGAUAUACAUUUUUUUUAUUAUCCUCAUUAAUACAUGAGGAUCACCCAUGUAGAAGGCCCAUUUU | 39.2 nM | 164 nM | – | –
39 | CACGGCGUAUCAGGAUAUGUGGGUGUCUGGACAUGAGGAUCACCCAUGUAAUCAGUAUUAGCCGUGCAGAAGGGAUCCGCUGUA | – | – | 35.2 nM | 60.3 nM
40 | UUAAUUAAUUAAUUGCAGAAACAUGAGGAUCACCCAUGUAUAUAGGAUAUCGUCAGGAAUACUGACGAGAAGGAUAUACACUGC | 23.4 nM | 32.5 nM | – | –
41 | AUCAACCAGGCAGGAUAUCAAUGUGGCCUCAUCGUACACCCUCGCAACAUGAGGAUCACCCAUGUUGAGAAGGGCCAAUUGAGA | 8.52 nM | 8.99 nM | – | –
42 | UUGGACGUCGUAGGACAUGUAGGAUAUUCCUACAUGAGGAUCACCCAUGUUGACAUGGAAGAAGGACAGAAGGACGAUGUCCAU | – | – | 723 nM | 46.9 nM
43 | UAAUAAUAAUAAUAGCAGUUACAUGAGGAUCACCCAUGUAUAUAGGAUAUCGUCAGGAAUACUGACGAGAAGGAUAUACUCUGC | 21.9 nM | 26.2 nM | – | –
44 | CUGUUAUAGGUCCAGAAUUACAACAUGAGGAUCACCCAUGUGCAGGAUAUCGGGUUAAUUUUCGACGAGAAGGGCAUAGUCACG | 33.5 nM | 64.1 nM | – | –
45 | AGGCGUGCUGAGGAUAUACUACCGGUUGCGAUAGUAGAAGGUAGCACAUGAGGAUCACCCAUGUGGUCAGAUGC | 24 nM | 64.6 nM | – | –
46 | UUACGUCACAUUUACAUGAGGAUCACCCAUGUCGAAAGACAUGAGGAUAUGCUACCUAAUUGGUAGCAGAAGGCAUGGACGUCG | – | – | 834 nM | 81.1 nM
47 | GUGAUAUUGUAAGGAUAUACUCUGUGAUGAAGAGUAGAAGGUACUUACAUGAGGAUCACCCAUGUUUAACGAGAUACUAAUCGU | – | – | 198 nM | 76.9 nM
48 | GGUUGACAAAGUCAACCAAAUCGAACAUGAGGAUCACCCAUGUAGGAUAUGCUACUCAAAGAGUAGCAGAAGGACAUGUGCUUU | 40.7 nM | 227 nM | – | –
49 | GUCGGAAACGACAAUGAUAGGACUGAGGAUAUACAUAAAUAAAUCCUUACAUGAGGAUCACCCAUGUAGAAGGCAGUCCUAUCU | 47.2 nM | 590 nM | – | –
50 | GGUCGUCACAUCUACAUGAGGAUCACCCAUGUCAAAAGACAUGAGGAUAUGCUACCUAAUUGGUAGCAGAAGGCAUGGACGACC | – | – | 1290 nM | 72 nM
51 | CUGCGACGGUGCACAAGUGGACGGAGAAGGCAGACAUGAGGAUCACCCAUGUGAGCCUGCUAUUCUGAGGAUAUCCGUUCACAC | 36 nM | 213 nM | – | –
52 | GGCAUACAUGAGGAUCACCCAUGUAACCUGCACUAAGGAUAUGGCGUGGCCCAUGGCUACCCAGAAGGUAGAUAAA | – | – | 136 nM | 195 nM
53 | ACUUGCUUGCAGAAGGGUGACAUGAGGAUCACCCAUGUAGCGGGCUGGCGUAAAGUCAGCGCGCCACAGGAUAUGCAGGCCUCG | – | – | 61.2 nM | 47.6 nM
54 | UACAGACAUGAGGAUCACCCAUGUGAGGAUAUCGAUAACGAUAAAAUAAUAUAAACAACGAGAAGGCACAGCAU | 34.3 nM | 40.3 nM | – | –
55 | CAUGUGUAAGGAUAUGACAAUGGUAUCUUCGGAUACCAUUGUCAGAAGGUACAUGAGGAUCACCCAUGUGGAUC | 441 nM | 103 nM | – | –
